Measurements as given in PMC5108443 (Cardiovascular Therapeutics, 2016).
One block for each compound: values may come before it.

Key:
[1] = Steady-state plasma pharmacokinetics of LCZ696 analytes; assay type: in vivo, human; conditions: for T1/2, mean (SD): LCZ696 200 mg bid (Day 21), patients with stable HF; for Exposure in patients with HF higher than in healthy subjects: LCZ696 200 mg bid, healthy-subject exposure from ref 20; for Dose proportionality of Cmax and AUC0-12 h: between LCZ696 100- and 200-mg doses; for Tmax / AUC(0-t) / Cmax: human, plasma
plasma cGMP = assay: Plasma cGMP; assay type: in vivo, human; conditions: for Plasma cGMP, ratio-to-baseline (95% CI): geometric mean ratio; for Plasma cGMP, predose: geometric mean
plasma ANP = assay: Plasma ANP; assay type: in vivo, human; conditions: for Plasma ANP, ratio-to-baseline (95% CI): geometric mean ratio; for Plasma ANP, predose: geometric mean
urine cGMP = assay: Urine cGMP; assay type: in vivo, human; conditions: for Urine cGMP, ratio-to-baseline (95% CI): geometric mean ratio; for Urine cGMP: geometric mean
urine ANP = assay: Urine ANP; assay type: in vivo, human; conditions: for Urine ANP, ratio-to-baseline (95% CI): geometric mean ratio; for Urine ANP: geometric mean
[2] = test system: plasma renin concentration (PRC); assay: Plasma renin concentration; assay type: in vivo, human; conditions: for PRC, ratio-to-baseline (95% CI): geometric mean ratio; for PRC, predose: geometric mean
Summary of the method: (§1)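 Chronic HF patients (NYHA II–IV, LVEF ≤40%), domiciled on a fixed 3 g sodium/5 g potassium diet. ACEI/ARB stopped over a 24-h run-in. Oral test compound given 100 mg bid for 7 days, then 200 mg bid for 14 days. Plasma drawn at baseline, predose, and 4, 12, 16, 24 h post-dose on Days 7 and 21. Geometric means; ratio-to-baseline with 95% CI by paired t-test on log data.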

[3] = test system: plasma renin activity (PRA); assay: Plasma renin activity; assay type: in vivo, human; conditions: for PRA, ratio-to-baseline (95% CI): geometric mean ratio; for PRA, predose: geometric mean
Summary of the method: as §1

plasma aldosterone = assay: Plasma aldosterone; assay type: in vivo, human
Summary of the method: as §1

[4] = test system: plasma endothelin-1 (ET-1); assay: Plasma endothelin-1; assay type: in vivo, human
Summary of the method: as §1

plasma NT-proBNP = assay: Plasma NT-proBNP; assay type: in vivo, human
Summary of the method: as §1

urinary NT-proBNP = assay: Urinary NT-proBNP; assay type: in vivo, human
Summary of the method: (§2)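 Same patients, diet and oral dosing schedule. Urine collected over 24 h as two 12-h fractions (8:00–20:00, 20:00–8:00) at baseline, Day 7 and Day 21. Volume recorded; sodium, potassium and creatinine measured by standard laboratory methods, NT-proBNP by Elecsys immunoassay. Geometric means calculated; ratio-to-baseline by paired t-test on log-transformed data.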

[5] = Urinary sodium, potassium and creatinine excretion; assay type: in vivo, human; conditions: either treatment period (100 and 200 mg bid)
Summary of the method: as §2

[6] = Safety and tolerability: adverse events; assay type: in vivo, human
Summary of the method: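 Open-label study in HFrEF patients: 24-h run-in with ACEI/ARB stopped and other HF drugs kept, then oral test compound 100 mg bid for 7 days and 200 mg bid for 14 days. Patients domiciled on a standardized diet of 3 g sodium and 5 g potassium daily. Monitoring by ECG, vital signs, and electrolyte, renal and hepatic panels. Safety set comprised all patients dosed at least once.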

[7] = patients with HFrEF, PARADIGM-HF; cited from earlier work
[8] = Day 21 (LCZ696 200 mg bid), N=27
[9] = Day 7 (LCZ696 100 mg bid), N=30
[10] = Day 21, predose, LCZ696 200 mg bid for 14 days

T1/2, mean (SD) ([1]; oral): 18.4 (6.8) h | Exposure in patients with HF higher than in healthy subjects [1]: ~110% | Dose proportionality of Cmax and AUC0-12 h [1]: approximately dose‐proportional | Tmax ([1]; oral, 200 mg): ≤ 2.5 h | AUC(0-t) ([1]; po, 100 mg): 82.6 µg·h/mL | Cmax ([1]; po, 100 mg): 9.1 µg/mL | Tmax ([1]; po, 100 mg): 2.5 h | AUC(0-t) ([1]; po, 200 mg): 147 µg·h/mL | Cmax ([1]; po, 200 mg): 16.3 µg/mL | Tmax ([1]; po, 200 mg): 2 h
Compound: C[C@H](C[C@@H](Cc1ccc(-c2ccccc2)cc1)NC(=O)CCC(=O)O)C(=O)O [LBQ657]

T1/2, mean (SD) ([1]; oral): 13.7 (5.0) h | Exposure in patients with HF higher than in healthy subjects [1]: ~132% | Dose proportionality of Cmax and AUC0-12 h [1]: less than dose‐proportional | Tmax ([1]; oral, 200 mg): ≤ 2 h | AUC(0-t) ([1]; po, 100 mg): 25.9 µg·h/mL | Cmax ([1]; po, 100 mg): 3.81 µg/mL | Tmax ([1]; po, 100 mg): 2 h | AUC(0-t) ([1]; po, 200 mg): 38.8 µg·h/mL | Cmax ([1]; po, 200 mg): 6.04 µg/mL | Tmax ([1]; po, 200 mg): 2 h
Compound: CCCCC(=O)N(Cc1ccc(-c2ccccc2-c2nnn[nH]2)cc1)[C@H](C(=O)O)C(C)C [Valsartan, valsartan, reference compound]

T1/2, mean (SD) ([1]; oral): 3.9 (3.6) h | Exposure in patients with HF higher than in healthy subjects [1]: approximately 55% | Dose proportionality of Cmax and AUC0-12 h [1]: approximately dose‐proportional | Tmax ([1]; oral, 200 mg): ≤ 0.5 h | AUC(0-t) ([1]; po, 100 mg): 1.54 µg·h/mL | Cmax ([1]; po, 100 mg): 1.23 µg/mL | Tmax ([1]; po, 100 mg): 0.5 h | AUC(0-t) ([1]; po, 200 mg): 3.15 µg·h/mL | Cmax ([1]; po, 200 mg): 2.41 µg/mL | Tmax ([1]; po, 200 mg): 0.5 h
Compound: CCOC(=O)[C@H](C)C[C@@H](Cc1ccc(-c2ccccc2)cc1)NC(=O)CCC(=O)O [Sacubitril, sacubitril]

Compound: Sacubitril/valsartan [LCZ696]
Plasma cGMP, ratio-to-baseline (95% CI) (plasma cGMP; Day 7 (LCZ696 100 mg bid)): 1.24 (1.06–1.45) P = 0.008 | Plasma cGMP, predose (plasma cGMP; Day 7 (LCZ696 100 mg bid), N=30, patients with HFrEF): 13.83 nmol/L | Plasma cGMP, ratio-to-baseline (95% CI) (plasma cGMP; Day 21 (LCZ696 200 mg bid)): 1.38 (1.16–1.65) P < 0.001 | Plasma cGMP, predose (plasma cGMP; [8]): 15.07 nmol/L | Plasma ANP, ratio-to-baseline (95% CI) (plasma ANP; Day 7 (LCZ696 100 mg bid)): 0.92 (0.80–1.05) P = 0.223 | Plasma ANP, predose (plasma ANP; [9]): 105.20 pg/mL | Plasma ANP, ratio-to-baseline (95% CI) (plasma ANP; Day 21 (LCZ696 200 mg bid)): 1.00 (0.80–1.26) P = 0.986 | Plasma ANP, predose (plasma ANP; [8]): 110.83 pg/mL | Plasma ANP versus baseline (plasma ANP; either treatment period (100 and 200 mg bid)): not significantly different from baseline | Urine cGMP, ratio-to-baseline (95% CI) (urine cGMP; Day 7 (LCZ696 100 mg bid)): 1.17 (0.97–1.40) P = 0.090 | Urine cGMP (urine cGMP; [9]): 1096.09 nmol | Urine cGMP, ratio-to-baseline (95% CI) (urine cGMP; Day 21 (LCZ696 200 mg bid)): 1.22 (1.01–1.47) P = 0.040 | Urine cGMP (urine cGMP; [8]): 1180.57 nmol | Urine ANP, ratio-to-baseline (95% CI) (urine ANP; Day 7 (LCZ696 100 mg bid)): 1.69 (1.40–2.03) P < 0.001 | Urine ANP (urine ANP; [9]): 353.42 ng | Urine ANP, ratio-to-baseline (95% CI) (urine ANP; Day 21 (LCZ696 200 mg bid)): 1.82 (1.54–2.17) P < 0.001 | Urine ANP (urine ANP; [8]): 378.48 ng | PRC, ratio-to-baseline (95% CI) ([2]; Day 7 (LCZ696 100 mg bid)): 4.30 (2.78–6.64) P < 0.001 | PRC, predose [2, 9]: 42.64 pg/mL | PRC, ratio-to-baseline (95% CI) ([2]; Day 21 (LCZ696 200 mg bid)): 3.50 (2.13–5.76) P < 0.001 | PRC, predose [2, 8]: 34.11 pg/mL | PRA, ratio-to-baseline (95% CI) ([3]; Day 7 (LCZ696 100 mg bid)): 3.94 (2.27–6.87) P < 0.001 | PRA, predose ([3]; Day 7 (LCZ696 100 mg bid), 29 patients): 2.70 ng/mL/h | PRA, ratio-to-baseline (95% CI) ([3]; Day 21 (LCZ696 200 mg bid)): 2.27 (1.20–4.32) P = 0.014 | PRA, predose ([3]; Day 21 (LCZ696 200 mg bid), 26 patients): 1.64 ng/mL/h | Predose plasma aldosterone level compared with baseline (plasma aldosterone; Day 7 (LCZ696 100 mg bid)): trend toward a reduction | Decrease in plasma aldosterone levels (plasma aldosterone; Day 21): 21% | Plasma aldosterone, ratio-to-baseline [95% CI] (plasma aldosterone; [10]): 0.79 [0.65–0.95] | Predose plasma ET-1 level compared with baseline ([4]; Day 7 (LCZ696 100 mg bid)): trend toward a reduction | Plasma ET-1, ratio-to-baseline [95% CI] [4, 10]: 0.80 [0.71–0.91] | Plasma NT-proBNP, ratio-to-baseline [95% CI] (plasma NT-proBNP; Day 7 (LCZ696 100 mg bid)): 0.53 [0.45–0.62] | Plasma NT-proBNP, ratio-to-baseline [95% CI] (plasma NT-proBNP; Day 21 (LCZ696 200 mg bid)): 0.56 [0.45–0.70] | Urinary NT-proBNP, ratio-to-baseline (urinary NT-proBNP; after LCZ696 100 mg bid for 7 days): 0.68 | Urinary NT-proBNP, ratio-to-baseline (urinary NT-proBNP; after LCZ696 200 mg bid for 14 days): 0.74 | Change in mean urinary sodium, potassium, and creatinine excretion [5]: No statistically significant changes | Dose relation of the frequency of AEs ([6]; 100 vs 200 mg bid): not dose related | Deaths or serious AEs during the study ([6]; LCZ696 100 mg bid 7 days then 200 mg bid 14 days, 30 patients): No deaths or serious AEs occurred | Subjects with AE ([6]; LCZ696 100 mg bid (N=30), 7-day titration period): 16 (53.3%) n (%) | Overall tolerability ([6]; LCZ696 100 mg bid for 7 days and 200 mg bid for 14 days): well tolerated | Subjects with AE ([6]; LCZ696 200 mg bid (N=30), 14-day treatment period): 15 (50.0%) n (%) | Subjects with AE ([6]; Total (N=30)): 21 (70.0%) n (%) | Patients who completed the study treatment as per protocol ([6]; of 30 patients): 27 (90%) n (%) | Hypotension reported as an AE ([6]; whole study): not reported | Reduction of CV and all-cause mortality and HF hospitalizations versus enalapril [7]: superior
